This is an account of results in ChEMBL document CHEMBL1140221, “Novel naphthalene-N-sulfonyl-D-glutamic acid derivatives as inhibitors of MurD, a key peptidoglycan biosynthesis enzyme” (J Med Chem, 2008).

Assay [1] in a line: Inhibition of Escherichia coli MurD.
The next assay deals with Escherichia coli. The assay is described as follows: Inhibition of Escherichia coli MurD assessed as residual activity at 1 mM. The method, boiled down:
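Radiolabel MurD assay: E. coli enzyme, 25 µM UMA plus 25 µM D-[14C]Glu, Tris-HCl pH 8.6, MgCl2, 5% DMSO, compound at 1 mM; 30 min at 37 °C, acid-quenched, reverse-phase HPLC with radioactivity detection. Activity expressed relative to an inhibitor-free assay; mean of two independent experiments.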

Molecules are shown by their SMILES.

What is called IC50 is the midpoint of a concentration-inhibition curve. Take `CCCCOc1ccc2cc(S(=O)(=O)N[C@H](CCC(=O)O)C(=O)O)ccc2c1`: the IC50 in assay [1] turned out to be 280 µM.

`CCCCOc1ccc(S(=O)(=O)N[C@H](CCC(=O)O)C(=O)O)c2ccccc12` returned an IC50 in assay [1] above 1000 µM.

For `O=C(O)CC[C@@H](NS(=O)(=O)c1ccc2ccccc2c1)C(=O)O`, the Activity in the assay on Escherichia coli came to 35%. The molecule further showed an IC50 in assay [1] of 810 µM.

As for `CCCCOc1ccc2cc(C(=O)N[C@H](CCC(=O)O)C(=O)O)ccc2c1`, the IC50 in assay [1] was above 1000 µM.

`O=C(O)CC[C@@H](NS(=O)(=O)Cc1ccccc1)C(=O)O`: in the assay with Escherichia coli, the Activity turned out to be 84%.

Consider `O=C(O)CC[C@@H](NC(=O)COc1ccc2ccccc2c1)C(=O)O`, for which the Activity in the assay on Escherichia coli was determined as 76%.

In turn, `CCCOc1ccc2cc(S(=O)(=O)N[C@H](CCC(=O)O)C(=O)O)ccc2c1` returned an IC50 in assay [1] of 305 µM.

In the case of `CC(=O)Nc1ccc(S(=O)(=O)N[C@H](CCC(=O)O)C(=O)O)cc1`, in the assay on Escherichia coli, the Activity was 79%.

Consider `CCCCOc1ccc2cc(CN[C@H](CCC(=O)O)C(=O)O)ccc2c1`, for which the IC50 in assay [1] is above 1000 µM.

`COc1cc(C#N)ccc1COc1ccc2cc(S(=O)(=O)N[C@H](CCC(=O)O)C(=O)O)ccc2c1` showed an IC50 in assay [1] of 100 µM.

Regarding `CCOC(=O)COc1ccc2cc(S(=O)(=O)N[C@H](CCC(=O)O)C(=O)O)ccc2c1`, 192 µM corresponded to half-maximal inhibition in assay [1] (IC50).

For the molecule `CCCCOc1ccc2ccc(S(=O)(=O)N[C@H](CCC(=O)O)C(=O)O)cc2c1`, it took 180 µM to reach half-maximal inhibition in assay [1] (IC50).

`O=C(O)CC[C@@H](NS(=O)(=O)c1ccc2cc(OC3CCCC3)ccc2c1)C(=O)O` registered an IC50 in assay [1] of 400 µM.

In assay [1], `COc1ccc2cc(S(=O)(=O)N[C@H](CCC(=O)O)C(=O)O)ccc2c1` displayed an IC50 of 590 µM.

Molecule `CCCCCCOc1ccc2cc(S(=O)(=O)N[C@H](CCC(=O)O)C(=O)O)ccc2c1` showed an IC50 in assay [1] of 176 µM.

With `O=C(O)CC[C@@H](NS(=O)(=O)Cc1ccc(F)cc1Cl)C(=O)O`, the Activity with Escherichia coli came to 86%.

In assay [1], `CCCCOc1ccc2cc(S(=O)(=O)NCCCC(=O)O)ccc2c1` registered an IC50 above 2000 µM.

The molecule `CCCCOc1ccc2cc(S(=O)(=O)N[C@@H](CCC(=O)O)C(=O)O)ccc2c1` displayed an IC50 in assay [1] of 710 µM.

For the molecule `O=C(O)CC[C@@H](NC(=O)CN1C(=O)c2ccccc2C1=O)C(=O)O`, the Activity in the assay on Escherichia coli was found to be 92%.

As for `Cc1ccc(S(=O)(=O)N[C@H](CCC(=O)O)C(=O)O)cc1`, the Activity in the assay with Escherichia coli amounted to 66%.

`O=C(O)CC[C@@H](NS(=O)(=O)c1ccc2cc(OCc3ccccc3)ccc2c1)C(=O)O`: in assay [1], the IC50 is 239 µM.

In assay [1], `CCCCOc1ccc2cc(S(=O)(=O)N(C)[C@H](CCC(=O)O)C(=O)O)ccc2c1` gave an IC50 above 1000 µM.

On to `CCCCOc1ccc2cc(S(=O)(=O)N[C@H](CCC(=O)OC)C(=O)OC)ccc2c1`, for which the IC50 in assay [1] was above 2000 µM.

In assay [1], `CCCCOc1ccc2cc(S(=O)(=O)NCC(=O)O)ccc2c1` came in with an IC50 above 2000 µM.

The molecule `O=C(O)CC[C@@H](NS(=O)(=O)c1ccc2cc(OCC(=O)O)ccc2c1)C(=O)O` registered an IC50 in assay [1] of 630 µM.

As to `O=C(O)CC[C@@H](NS(=O)(=O)c1ccc2cc(OCCCc3ccccc3)ccc2c1)C(=O)O`, in assay [1], the IC50 stood at 132 µM.

Molecule `CCCCOc1cccc2c(S(=O)(=O)N[C@H](CCC(=O)O)C(=O)O)cccc12` came in with an IC50 in assay [1] above 1000 µM.

Consider `O=C(O)CC[C@@H](NC(=O)C1Oc2ccccc2NC1=O)C(=O)O` (stereo partly specified), for which the Activity in the assay with Escherichia coli was 54%.

Regarding `O=C(O)CC[C@@H](NC(=O)/C=C/c1ccccc1)C(=O)O`, the Activity in the assay with Escherichia coli was 91%.

Consider `O=C(O)CC[C@@H](NC(=O)CCc1cccc(O)c1)C(=O)O`, for which, in the assay with Escherichia coli, the Activity is 81%.

Turning to `O=C(O)CC[C@@H](NS(=O)(=O)c1ccc(-c2ccccc2)cc1)C(=O)O`, the Activity in the assay on Escherichia coli came out at 43%. This molecule also showed an IC50 in assay [1] of 1720 µM.

As to `C[C@@H](CS(=O)(=O)N[C@H](CCC(=O)O)C(=O)O)S(=O)(=O)c1ccc2ccccc2c1`, the Activity in the assay with Escherichia coli came to 75%. In addition, the IC50 in assay [1] is above 2000 µM.

In assay [1], `O=C(O)CCCOc1ccc2cc(S(=O)(=O)N[C@H](CCC(=O)O)C(=O)O)ccc2c1` gave an IC50 above 1000 µM.
